Assay results from BindingDB's records for doi:10.1021/jm9009229 (University of California, 2010).

Target: Cruzipain (Trypanosoma cruzi, UniProt P25779)
Assay: Inhibition of Trypanosoma cruzi cruzain preincubated for 5 mins before substrate addition in presence of 0.01% Triton X-100
Procedure, shortened: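 Cruzain IC50s were measured from dose-response curves with Triton X-100 in the assay buffer at either 0.01% or 0.001%. At 0.001% Triton, some runs included pre-incubation with BSA.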

Sequence of Cruzipain (P25779 whole entry): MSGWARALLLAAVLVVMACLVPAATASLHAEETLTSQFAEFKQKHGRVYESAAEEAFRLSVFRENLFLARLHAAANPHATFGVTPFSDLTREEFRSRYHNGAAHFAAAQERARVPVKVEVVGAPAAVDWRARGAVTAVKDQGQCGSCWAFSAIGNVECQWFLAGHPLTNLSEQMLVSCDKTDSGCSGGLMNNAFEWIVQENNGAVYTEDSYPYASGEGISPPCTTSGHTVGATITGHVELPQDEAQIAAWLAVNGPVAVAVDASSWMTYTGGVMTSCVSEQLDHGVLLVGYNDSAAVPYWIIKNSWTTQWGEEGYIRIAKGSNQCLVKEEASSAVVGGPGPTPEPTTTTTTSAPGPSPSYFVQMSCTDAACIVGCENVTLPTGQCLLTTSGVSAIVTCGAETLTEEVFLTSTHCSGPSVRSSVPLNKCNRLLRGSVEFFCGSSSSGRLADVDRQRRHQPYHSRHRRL

Q: How did the IC50 turn out when `Nc1ccccc1-c1nnc(C(=O)Nc2cccc(N3CCCC3)c2)o1` [5-(2-Amino-phenyl)-[1,3,4]oxadiazole-2-carboxylic acid(3-pyrrolidin-1-yl-phenyl)-amide] was run?
A: > 100 µM

Q: `Cc1cc(NC(=O)c2nnc(-c3ccccc3N)o2)[nH]n1` [5-(2-Amino-phenyl)-[1,3,4]oxadiazole-2-carboxylic acid(5-methyl-2H-pyrazol-3-yl)-amide] was tested. Which IC50 did it give?
A: > 100 µM

Q: `Cc1ccc(-c2cc(NC(=O)c3nnc(-c4ccccc4N)o3)[nH]n2)cc1` [5-(2-Amino-phenyl)-[1,3,4]oxadiazole-2-carboxylic acid(5-p-tolyl-2H-pyrazol-3-yl)-amide] was tested. Which IC50 did it give?
A: > 100 µM

Q: With `Nc1ccccc1-c1nnc(C(=O)Nc2cc(-c3ccccc3)n[nH]2)o1` [5-(2-Amino-phenyl)-[1,3,4]oxadiazole-2-carboxylic acid(5-phenyl-2H-pyrazol-3-yl)-amide] as the compound, how does the IC50 read?
A: > 100 µM

Q: Which IC50 does the source give for `CC(C)(C)c1cc(NC(=O)c2nnc(-c3ccccc3N)o2)[nH]n1` [5-(2-Amino-phenyl)-[1,3,4]oxadiazole-2-carboxylic acid(5-tert-butyl-2H-pyrazol-3-yl)-amide] here?
A: > 50 µM

Q: How did the IC50 turn out when `Nc1ccccc1-c1nnc(C(=O)Nc2ccc3oc4c(c3c2)CCCC4)o1` [5-(2-Amino-phenyl)-[1,3,4]oxadiazole-2-carboxylic acid(6,7,8,9-tetrahydrodibenzofuran-2-yl)-amide] was run?
A: > 100 µM

Q: Which IC50 does the source give for `COc1ccc(-c2cc(NC(=O)c3nnc(-c4ccccc4N)o3)[nH]n2)cc1` [5-(2-Amino-phenyl)-[1,3,4]oxadiazole-2-carboxylic acid[5-(4-methoxy-phenyl)-1Hpyrazol-3-yl]-amide] here?
A: > 100 µM
